Here are results for 21 compounds from PubChem BioAssay.

Experiment [1] is described as follows: HUVEC growth inhibition – cell-based, human, primary screen (AID 575;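 active means viability at or below 30% in both replicate assays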;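 further: 100% = median of untreated cell wells with 0.1% DMSO on each plate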). The conditions noted are these: HUVEC proliferation, CellTiter-Glo luminescence, 72 h; at 10 µM; stronger effect = lower value. The gist of the method:
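System: primary human umbilical vein endothelial cells; Quantity: 1250 endothelial cells in each well; Buffer or medium: supplemented EBM, 2% fetal bovine serum; Doses: one dose, 10 µM final, 0.1% DMSO; Incubation: 72 h compound incubation; Technique: ATP-based CellTiter-Glo luminescent read; Evaluation: percent of median DMSO-control luminescence; Controls: vehicle and MePR control wells.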

Experiment [2] can be described thus: H69AR cell proliferation blockers – human, duplicate replicates, primary screen (AID 580;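 active means viability at or under a set limit in both replicates, limit being median viability minus 3 SD, cut at about 48% in these data, passing the limit was not always enough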;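 further: 100% = mean luminescence of untreated wells and 0% = no signal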). The conditions noted are these: H69AR lung tumor cells viability, ATP luminescence, 72 h; at 10 µM; stronger effect = lower value.
Experiment [3] in a line: MRP1 drug-resistance reversers in H69AR cells – cell-based, doxorubicin co-treatment, pilot screen (AID 601;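 active means viability loss from added drug above about 55%, and viability with drug at most 40%, in both replicates, limit read from the data, passing the limit was not always enough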). The conditions noted are these: CellTiter-Glo, 72 h, at 10 µM; for differential viability (reversal): stronger effect = higher value. Background: In ATP-based viability assays light output follows the ATP content of the culture.
Experiment [4] is described as follows: yeast transport mutant growth inhibition pilot in 384-well plates, post-Golgi transport modulator project (AID 636). The settings on record: absorbance 615 nm, about 18 h, stronger effect = higher value.
Experiment [5] is described as follows: growth suppression of yeast trafficking mutant, preliminary HTS, modulators of trafficking downstream of Golgi apparatus project, 1536-format plate, OD 615 nm (AID 637; in the data active means inhibition above about 30%). The conditions noted are these: yeast transport mutant growth, absorbance 615 nm, 18 h; stronger effect = higher value.
Setting [6] is: H69AR cells + 2 uM doxorubicin, measured here: viability with 2 uM doxorubicin, stronger effect = lower value.
Setting [7] is: H69AR cells, compound alone cytotoxicity.

The source made the active and inactive calls. Unless noted, no stated cut-off is given here; in the data, active means inhibition above about 31%; inactive means the rest.

As for `Cc1nn(C)c(C)c1NC(=O)CCSc1nc(-c2ccco2)cc(C(F)(F)F)n1`, the viability (as a rule, a read-out of living cells in per cent, often relative to untreated cells) is 93% (inactive) in experiment [1], 98.8% (inactive) in experiment [2], 95% in experiment [3] (setting [6]) and 98.8% in experiment [3] (setting [7]). Moreover, the differential viability (reversal) in experiment [3] (H69AR cells + 2 uM doxorubicin) was 3.76% (inactive). The inhibition (in general, the relative decrease from the control value, in per cent) is -2.93% (inactive) in experiment [4] and 4.44% (inactive) in experiment [5].
With `Cn1c(=O)n(C)c2cc(NC(=O)C(F)(F)F)ccc21`, the viability in experiment [1] is 68.9% (inactive); in experiment [2] it was 97.4% (inactive); in experiment [3] (setting [6]) it was 85.8%; in experiment [3] (setting [7]) it was 97.4%. In experiment [3] (H69AR cells + 2 uM doxorubicin), the differential viability (reversal) is 11.6% (inactive). Moreover, the inhibition in experiment [4] is -0.92% (inactive); in experiment [5], -7.94% (inactive).
As for `O=C(NC1CCCCC1)C1CCCN1C(=O)NCc1ccccc1` (configuration not stated), the viability in experiment [1] was 101% (inactive); in experiment [2], 102% (inactive); in experiment [3] (setting [6]), 104%; in experiment [3] (setting [7]), 102%. Further, in experiment [3] (H69AR cells + 2 uM doxorubicin), the differential viability (reversal) is -1.87% (inactive). Besides, the values for the inhibition in experiment [4] and in experiment [5] were -4.93% (inactive) and -3.17% (inactive), respectively.
For `O=C(NCc1ccco1)C1Cc2ccccc2CN1S(=O)(=O)c1ccccc1F` (configuration not stated), the viability was 57.5% (inactive) in experiment [1], 25.3% (active) in experiment [2], 34.6% in experiment [3] (setting [6]) and 25.3% in experiment [3] (setting [7]). Moreover, in experiment [3] (H69AR cells + 2 uM doxorubicin), the differential viability (reversal) was -9.23% (inactive). For the same compound, the figures for the inhibition in experiment [4] and in experiment [5] were -1.95% (inactive) and 1.27% (inactive), respectively.
As to `Nc1nc(NC(=O)c2cccs2)nn1-c1ccccc1`, the viability in experiment [1] is 101% (inactive); in experiment [2] it was 94% (inactive); in experiment [3] (setting [6]) it was 86.7%; in experiment [3] (setting [7]), 94%. The differential viability (reversal) in experiment [3] (H69AR cells + 2 uM doxorubicin) is 7.31% (inactive). Moreover, the figures for the inhibition in experiment [4] and in experiment [5] were -6.45% (inactive) and -4.29% (inactive), respectively.
Turning to `O=C(NCC1CCCO1)c1cccc(N2CCCC2=O)c1` (configuration not stated), the viability is 90% (inactive) in experiment [1], 90.2% (inactive) in experiment [2], 91% in experiment [3] (setting [6]) and 90.2% in experiment [3] (setting [7]). In experiment [3] (H69AR cells + 2 uM doxorubicin), the differential viability (reversal) is -0.795% (inactive). Besides, the inhibition in experiment [4] is -5.47% (inactive); in experiment [5] it was 1.9% (inactive).
As for `CCC(=O)N1CCc2cc(Br)cc(S(=O)(=O)C3(C(=O)OC)CC3)c21`, the viability is 102% (inactive) in experiment [1], 90.8% (inactive) in experiment [2], 82.6% in experiment [3] (setting [6]) and 90.8% in experiment [3] (setting [7]). Also, the differential viability (reversal) in experiment [3] (H69AR cells + 2 uM doxorubicin) is 8.17% (inactive). For the same compound, the results for the inhibition in experiment [4] and in experiment [5] were -1.82% (inactive) and 0.79% (inactive), respectively.
As for `CC(C)Cn1cc(C(=O)NCC2CCCO2)c2c3ccccc3n(C)c2c1=O` (configuration not stated), the viability in experiment [1] is 104% (inactive); in experiment [2] it was 89.5% (inactive); in experiment [3] (setting [6]), 87.8%; in experiment [3] (setting [7]), 89.5%. Besides, in experiment [3] (H69AR cells + 2 uM doxorubicin), the differential viability (reversal) is 1.72% (inactive). Moreover, the inhibition in experiment [4] is -2.08% (inactive); in experiment [5], 1.59% (inactive).
Consider `O=C(Cc1c[nH]c2ccccc12)N1CCc2ccccc21`, for which the viability is 88.9% (inactive) in experiment [1], 80.7% (inactive) in experiment [2], 67.5% in experiment [3] (setting [6]) and 80.7% in experiment [3] (setting [7]). In experiment [3] (H69AR cells + 2 uM doxorubicin), the differential viability (reversal) is 13.1% (inactive). Moreover, the figures for the inhibition in experiment [4] and in experiment [5] were -2.99% (inactive) and -2.86% (inactive), respectively.
Consider `N#Cc1nc(-c2ccccc2Cl)oc1N1CCOCC1`, for which the viability in experiment [1] was 84.2% (inactive); in experiment [2], 86.8% (inactive); in experiment [3] (setting [6]), 83.3%; in experiment [3] (setting [7]), 86.8%. Moreover, the differential viability (reversal) in experiment [3] (H69AR cells + 2 uM doxorubicin) was 3.5% (inactive). Besides, the inhibition is -3.47% (inactive) in experiment [4] and 14.1% (inactive) in experiment [5].
Regarding `CCN1CCN(C(=O)c2cn(CCOC)c(=O)c3c2c2ccccc2n3C)CC1`, the viability in experiment [1] is 106% (inactive); in experiment [2], 90.6% (inactive); in experiment [3] (setting [6]) it was 93.4%; in experiment [3] (setting [7]), 90.6%. In addition, the differential viability (reversal) in experiment [3] (H69AR cells + 2 uM doxorubicin) was -2.77% (inactive). Moreover, the inhibition in experiment [4] is -2.86% (inactive); in experiment [5], -5.4% (inactive).
On to `CCCCCCn1c(CN2CCN(Cc3ccccc3)CC2)nc2c1c(=O)n(C)c(=O)n2C`, for which the viability in experiment [1] was 86.6% (inactive); in experiment [2] it was 70.9% (inactive); in experiment [3] (setting [6]) it was 32.1%; in experiment [3] (setting [7]) it was 70.9%. For the same compound, the differential viability (reversal) in experiment [3] (H69AR cells + 2 uM doxorubicin) was 38.8% (inactive). The inhibition in experiment [4] was -5.48% (inactive); in experiment [5] it was 4.55% (inactive).
`CC1CCN(C(=O)c2cc(-c3ccc(Cl)c(Cl)c3)on2)CC1`: the viability in experiment [1] is 77.1% (inactive); in experiment [2] it was 90.7% (inactive); in experiment [3] (setting [6]), 80.2%; in experiment [3] (setting [7]), 90.7%. Further, the differential viability (reversal) in experiment [3] (H69AR cells + 2 uM doxorubicin) was 10.5% (inactive). In addition, the inhibition in experiment [4] is -2.11% (inactive); in experiment [5], 0.95% (inactive).
Regarding `CS(=O)(=O)N(CC(=O)N1CCN(c2cccc(Cl)c2)CC1)C1CCCCC1`, the viability is 80.6% (inactive) in experiment [1], 79.6% (inactive) in experiment [2], 87.1% in experiment [3] (setting [6]) and 79.6% in experiment [3] (setting [7]). Moreover, the differential viability (reversal) in experiment [3] (H69AR cells + 2 uM doxorubicin) was -7.54% (inactive). Further, the inhibition was -4.29% (inactive) in experiment [4] and -7.78% (inactive) in experiment [5].
As to `CCOC(=O)CCC(=O)c1c(C)oc2ccc(OC)cc12`, the viability is 81.8% (inactive) in experiment [1], 88.4% (inactive) in experiment [2], 93.4% in experiment [3] (setting [6]) and 88.4% in experiment [3] (setting [7]). Moreover, the differential viability (reversal) in experiment [3] (H69AR cells + 2 uM doxorubicin) was -5% (inactive). The results for the inhibition in experiment [4] and in experiment [5] were 1.04% (inactive) and 13.3% (inactive), respectively.
For `CCc1ccc(CCC(=O)Nc2ccc(C)c(C)c2)o1`, the viability in experiment [1] was 102% (inactive); in experiment [2], 95.1% (inactive); in experiment [3] (setting [6]), 87.9%; in experiment [3] (setting [7]), 95.1%. Moreover, in experiment [3] (H69AR cells + 2 uM doxorubicin), the differential viability (reversal) was 7.16% (inactive). Further, the results for the inhibition in experiment [4] and in experiment [5] were -8.4% (inactive) and -3.65% (inactive), respectively.
As to `O=C(NC1CC2CCC1C2)C1COc2ccccc2O1` (configuration not stated), the viability in experiment [1] is 100% (inactive); in experiment [2], 87.9% (inactive); in experiment [3] (setting [6]) it was 83.4%; in experiment [3] (setting [7]), 87.9%. Besides, the differential viability (reversal) in experiment [3] (H69AR cells + 2 uM doxorubicin) is 4.5% (inactive). For the same compound, the results for the inhibition in experiment [4] and in experiment [5] were -3.55% (inactive) and -2.38% (inactive), respectively.
Regarding `c1ccc(-c2nn3nnnc3c3ccccc23)cc1`, the viability in experiment [1] was 105% (inactive); in experiment [2], 90.8% (inactive); in experiment [3] (setting [6]) it was 90.3%; in experiment [3] (setting [7]), 90.8%. In addition, the differential viability (reversal) in experiment [3] (H69AR cells + 2 uM doxorubicin) is 0.43% (inactive). The inhibition was -1.04% (inactive) in experiment [4] and 0.79% (inactive) in experiment [5].
Turning to `CC(C)(C)NC(=O)CN(C(=O)CS(=O)CC(=O)Nc1ccc(F)cc1)c1ccc(Cl)cc1` (configuration not stated), the viability in experiment [1] is 95.2% (inactive); in experiment [2] it was 98.9% (inactive); in experiment [3] (setting [6]) it was 88.6%; in experiment [3] (setting [7]), 98.9%. Further, the differential viability (reversal) in experiment [3] (H69AR cells + 2 uM doxorubicin) was 10.3% (inactive). For the same compound, the inhibition in experiment [4] was -4.53% (inactive); in experiment [5] it was 21.9% (inactive).
As for `Cc1cc(NC(=O)c2cc(-c3ccco3)on2)n(-c2ccccc2)n1`, the viability in experiment [1] was 80.7% (inactive); in experiment [2] it was 106% (inactive); in experiment [3] (setting [6]) it was 92.6%; in experiment [3] (setting [7]) it was 106%. Besides, in experiment [3] (H69AR cells + 2 uM doxorubicin), the differential viability (reversal) is 13% (inactive). For the same compound, the inhibition in experiment [4] was -2.5% (inactive); in experiment [5], 1.9% (inactive).
`Cc1ccc(Nc2nc(CSc3nnc(-c4cccs4)o3)cs2)cc1`: the viability in experiment [1] is 78.7% (inactive); in experiment [2], 90.5% (inactive); in experiment [3] (setting [6]) it was 92.2%; in experiment [3] (setting [7]), 90.5%. Further, the differential viability (reversal) in experiment [3] (H69AR cells + 2 uM doxorubicin) is -1.67% (inactive). In addition, the inhibition was -4.8% (inactive) in experiment [4] and -2.22% (inactive) in experiment [5].
